Where a SMILES comes first, the peptide text is derived from it.
B1: MDP-3DSS (peptide)
peptide: CPKESCNLFVLKDDSSDSSDSS
B2: MDP-a (peptide)
peptide: CDWWSCWLDVLKD
B3: CBP1495 (peptide)
peptide: CPKESCNLFVLKD

Key:
[1] = TEM/SAED/EDS of calcium phosphate; format: physicochemical; details: TEM; 0.1 mM peptide, pH 7.0; control: irregularly shaped aggregates
[2] = Dentin slice remineralization, SEM and tubule plugging rate; design: species or system human; details: 0.1 mM peptide 12 h; for plugging rate of dentinal tubules vs control: SEM 3,000×, p < 0.0001; for dentinal tubule diameters (SEM surface) / mineral depth in dentin tubules (SEM cross section) / mineral growth on dentin (SEM surface): then artificial saliva pH 7.0, 2 w
How it was run: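 Human third-molar crown dentin cut to 5 × 5 × 2 mm slices and polished. Etched with 35% phosphoric gel for 30 s, 5.25% NaOCl for 1 min, sonicated 10 min. Soaked in 0.1 mM peptide for 12 h, rinsed, then 2 w in artificial saliva (pH 7.0) refreshed daily. Peptide-free control. SEM of surface and cross-section; plugging rate from open-tubule counts at 3,000×; n = 9; one-way ANOVA with Tukey.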

type I collagen fiber = assay: Collagen fiber mineralization, TEM/SAED/EDS; details: 0.1 mM peptide, 7 d; for electron density distribution of collagen fiber (TEM): 3.90 mM CaCl2, 3.83 mM Na2HPO4, pH 7.0, 37 °C; for SAED arc-shaped patterns (hkl) of hydroxyapatite: 37 °C, control one ring (300); for calcium and phosphate distribution (EDS) / fiber mineralization: pH 7.0, 37 °C; for fiber mineralization: TEM
How it was run: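 Type I collagen fibers self-assembled in 50 mM glycine/200 mM KCl (pH 9.2), room temperature, 20 min, on nickel grids at 37 °C for 12 h, then fixed in 0.05% glutaraldehyde for 1 h. Grids immersed at 37 °C for 7 d in 3.90 mM CaCl₂/3.83 mM Na₂HPO₄ (pH 7.0) with 0.1 mM peptide, changed every 24 h. Peptide-free control. Rinsed, ethanol-dehydrated; TEM, SAED, EDS.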

rat type I collagen [3] = biological target: rat type I collagen (Rattus norvegicus, UniProt P02454+P02466); assay: SPR affinity of peptides for type I collagen; format: binding; details: for Rmax: SPR, 1:1 binding; for kon: read-out: 1:1 binding ka; for koff: read-out: Kd (dissociation rate constant)
How it was run: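 Rat type I collagen preconcentrated in sodium acetate (pH 5.0) and amine-coupled to a CM5 chip. Peptide in sodium acetate buffer at five concentrations, 30 µL/min; 100 s contact, 80 s dissociation. Regeneration with glycine 2.0 for 30 s. Three cycles, multicycle kinetics; K_D calculated.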

collagen membrane [4] = assay: Calcium ion adsorption by collagen membrane, ICP-MS; details: 0.1 mM peptide, pH 7.0, 37 °C, 7 d, n = 9, p < 0.0001
collagen membrane [5] = assay: TGA of mineralized collagen membrane; details: 0.1 mM peptide, 37 °C, 7 d; n = 9; p < 0.0001
[6] = Mechanical properties of remineralized dentin; design: species or system human; details: compared with MDP-a group; 2 w mineralization
How it was run: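 Nanoindentation of the new mineral layer on dentin slices after 2 w of remineralization, tested alongside sound and etched slices. Conditions: 10 mN force, 10 s loading, 2 s hold, Poisson's ratio 0.28. Five points per sample, nine samples per group. Elastic modulus and microhardness derived from load–displacement curves; one-way ANOVA with Tukey.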

type I collagen = details: isothermal titration calorimetry and enzyme-linked immunosorbent assays; ref [14] (Lei et al.); cited from earlier work
rat type I collagen [7] = biological target: rat type I collagen (rat, UniProt P02454 152-1207; P02466 86-1125); assay: SPR
Sequence of rat type I collagen (rat, UniProt P02454 152-1207; P02466 86-1125) (P02454 152-1207, chain 1 of 2): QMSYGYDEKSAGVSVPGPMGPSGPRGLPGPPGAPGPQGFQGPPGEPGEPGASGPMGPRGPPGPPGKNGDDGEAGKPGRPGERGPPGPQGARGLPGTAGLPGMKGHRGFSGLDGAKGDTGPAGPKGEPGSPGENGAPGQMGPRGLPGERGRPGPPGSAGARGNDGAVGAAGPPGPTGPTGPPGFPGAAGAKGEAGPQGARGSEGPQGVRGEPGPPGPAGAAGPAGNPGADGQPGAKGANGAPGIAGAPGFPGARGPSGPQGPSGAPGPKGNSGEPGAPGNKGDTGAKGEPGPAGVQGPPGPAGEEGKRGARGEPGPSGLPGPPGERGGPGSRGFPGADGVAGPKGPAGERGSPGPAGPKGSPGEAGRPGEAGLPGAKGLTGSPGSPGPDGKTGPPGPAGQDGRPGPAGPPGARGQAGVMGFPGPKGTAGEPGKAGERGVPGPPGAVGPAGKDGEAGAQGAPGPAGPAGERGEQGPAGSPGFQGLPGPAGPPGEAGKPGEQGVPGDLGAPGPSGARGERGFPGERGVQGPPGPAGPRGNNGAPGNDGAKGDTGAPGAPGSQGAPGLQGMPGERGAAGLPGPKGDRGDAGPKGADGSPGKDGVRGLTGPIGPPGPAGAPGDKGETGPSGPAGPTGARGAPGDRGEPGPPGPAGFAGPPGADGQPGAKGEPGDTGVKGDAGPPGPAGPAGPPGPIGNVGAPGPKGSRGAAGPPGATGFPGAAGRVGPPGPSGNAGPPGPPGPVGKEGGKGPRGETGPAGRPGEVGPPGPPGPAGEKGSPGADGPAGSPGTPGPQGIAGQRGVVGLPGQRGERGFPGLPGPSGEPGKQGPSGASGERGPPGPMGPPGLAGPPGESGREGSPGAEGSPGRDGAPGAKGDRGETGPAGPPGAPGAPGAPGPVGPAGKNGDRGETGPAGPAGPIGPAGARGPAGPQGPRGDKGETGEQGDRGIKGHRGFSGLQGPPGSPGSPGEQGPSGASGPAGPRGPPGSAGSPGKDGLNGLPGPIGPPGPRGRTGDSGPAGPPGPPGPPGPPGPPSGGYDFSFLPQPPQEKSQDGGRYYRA
Sequence of rat type I collagen (rat, UniProt P02454 152-1207; P02466 86-1125) (P02466 86-1125, chain 2 of 2): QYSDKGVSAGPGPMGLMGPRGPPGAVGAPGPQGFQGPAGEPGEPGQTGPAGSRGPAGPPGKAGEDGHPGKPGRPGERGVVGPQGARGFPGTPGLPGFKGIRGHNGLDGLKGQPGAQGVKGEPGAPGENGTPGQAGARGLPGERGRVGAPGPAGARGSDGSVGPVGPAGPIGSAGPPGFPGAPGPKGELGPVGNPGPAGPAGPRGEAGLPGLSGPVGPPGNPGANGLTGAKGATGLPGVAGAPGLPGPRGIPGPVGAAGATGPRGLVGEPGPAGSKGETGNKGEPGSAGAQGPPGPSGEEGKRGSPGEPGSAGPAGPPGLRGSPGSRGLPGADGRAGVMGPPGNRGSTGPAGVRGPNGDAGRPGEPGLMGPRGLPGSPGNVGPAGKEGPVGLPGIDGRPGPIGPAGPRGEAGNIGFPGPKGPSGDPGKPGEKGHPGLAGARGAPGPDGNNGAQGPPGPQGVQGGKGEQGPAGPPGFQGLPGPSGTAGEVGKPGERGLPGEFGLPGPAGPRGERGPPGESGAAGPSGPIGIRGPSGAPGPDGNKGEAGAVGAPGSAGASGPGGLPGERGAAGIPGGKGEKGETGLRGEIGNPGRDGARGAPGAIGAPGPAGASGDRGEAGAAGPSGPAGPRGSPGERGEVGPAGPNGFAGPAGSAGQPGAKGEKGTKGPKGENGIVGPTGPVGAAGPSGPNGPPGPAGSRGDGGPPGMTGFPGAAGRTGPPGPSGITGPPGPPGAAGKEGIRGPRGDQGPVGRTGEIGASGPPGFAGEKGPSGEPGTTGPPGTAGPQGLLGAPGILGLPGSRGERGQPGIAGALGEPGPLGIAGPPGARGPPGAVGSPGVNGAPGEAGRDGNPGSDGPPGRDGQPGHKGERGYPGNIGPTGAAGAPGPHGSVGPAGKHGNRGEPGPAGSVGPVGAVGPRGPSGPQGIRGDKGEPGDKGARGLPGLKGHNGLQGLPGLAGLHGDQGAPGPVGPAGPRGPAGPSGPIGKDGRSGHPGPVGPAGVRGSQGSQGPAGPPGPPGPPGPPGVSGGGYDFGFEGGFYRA

Molecule | morphology of particles [1] | plugging rate of dentinal tubules vs control ([2]; artificial saliva 2 w, n = 9) | dentinal tubule diameters (SEM surface) [2] | mineral depth in dentin tubules (SEM cross section) [2] | mineral growth on dentin (SEM surface) [2] | electron density distribution of collagen fiber (TEM) (type I collagen fiber) | SAED arc-shaped patterns (hkl) of hydroxyapatite (type I collagen fiber) | calcium and phosphate distribution (EDS) (type I collagen fiber) | fiber mineralization (type I collagen fiber) | Rmax (rat type I collagen [3]) | kon (rat type I collagen [3]) | koff (rat type I collagen [3]) | Kd (rat type I collagen [7]) | further results
CC(C)C[C@H](NC(=O)[C@H](Cc1c[nH]c2ccccc12)NC(=O)[C@H](CS)NC(=O)[C@H](CO)NC(=O)[C@H](Cc1c[nH]c2ccccc12)NC(=O)[C@H](Cc1c[nH]c2ccccc12)NC(=O)[C@H](CC(=O)O)NC(=O)[C@@H](N)CS)C(=O)N[C@@H](CC(=O)O)C(=O)N[C@H](C(=O)N[C@@H](CC(C)C)C(=O)N[C@@H](CCCCN)C(=O)N[C@@H](CC(=O)O)C(=O)O)C(C)C [MDP-a] (H-CDWWSCWLDVLKD-OH; N-terminus and C-terminus assumed) | uneven, dense, spherical aggregated particles | increased significantly | significantly reduced | 7 μm | dense mineral growth was observed on the surface and inside the dentinal tubules | increase in electron density, the distribution along the collagen fiber was notably uneven, with a substantial amount of electrons present outside the fiber | 002,300 | more scattered along the fiber axis | evident fiber mineralization | 53152.0 RU | 32900 M⁻¹ s⁻¹ | 0.594 s⁻¹ |  | 
CC(C)C[C@H](NC(=O)[C@H](CC(N)=O)NC(=O)[C@H](CS)NC(=O)[C@H](CO)NC(=O)[C@H](CCC(=O)O)NC(=O)[C@H](CCCCN)NC(=O)[C@@H]1CCCN1C(=O)[C@@H](N)CS)C(=O)N[C@@H](Cc1ccccc1)C(=O)N[C@H](C(=O)N[C@@H](CC(C)C)C(=O)N[C@@H](CCCCN)C(=O)N[C@@H](CC(=O)O)C(=O)N[C@@H](CC(=O)O)C(=O)N[C@@H](CO)C(=O)N[C@@H](CO)C(=O)N[C@@H](CC(=O)O)C(=O)N[C@@H](CO)C(=O)N[C@@H](CO)C(=O)N[C@@H](CC(=O)O)C(=O)N[C@@H](CO)C(=O)N[C@@H](CO)C(=O)O)C(C)C [MDP-3DSS] (H-CPKESCNLFVLKDDSSDSSDSS-OH; N-terminus and C-terminus assumed) | aggregated particles arranged in loose chains | increased significantly | significantly reduced | 7 μm | dense mineral growth was observed on the surface and inside the dentinal tubules | uniform and dense electron distribution, with significantly increased electron density, indicating a highly mineralized structure | 002,112,401,122 | highly concentrated along the fiber axis, with a minimal presence of these ions outside the fiber | evident fiber mineralization | 65526.7 RU | 30800 M⁻¹ s⁻¹ | 0.58 s⁻¹ |  | calcium ion adsorption by collagen membrane, MDP-3DSS vs MDP-a (collagen membrane [4]): promoted the adsorption of calcium ions by collagen more effectively than MDP-a; residual mineral content (TGA) (collagen membrane [5]): highest residual mineral content; plugging rate of dentinal tubules, MDP-3DSS vs MDP-a ([2]; artificial saliva 2 w, n = 9, p = 0.0019): greater plugging rate of dentinal tubules; elastic modulus and microhardness relative to sound dentin [6]: closer to those of sound dentin group
CC(C)C[C@H](NC(=O)[C@H](CC(N)=O)NC(=O)[C@H](CS)NC(=O)[C@H](CO)NC(=O)[C@H](CCC(=O)O)NC(=O)[C@H](CCCCN)NC(=O)[C@@H]1CCCN1C(=O)[C@@H](N)CS)C(=O)N[C@@H](Cc1ccccc1)C(=O)N[C@H](C(=O)N[C@@H](CC(C)C)C(=O)N[C@@H](CCCCN)C(=O)N[C@@H](CC(=O)O)C(=O)O)C(C)C [CBP1495, reference compound] (H-CPKESCNLFVLKD-OH; N-terminus and C-terminus assumed) |  |  |  |  |  |  |  |  |  | 190942.7 RU | 10600 M⁻¹ s⁻¹ | 0.624 s⁻¹ |  | binding to type I collagen (type I collagen): can bind to type I collagen with strong affinity
B1 |  |  |  |  |  |  |  |  |  |  |  |  | 18.9 µM | 
B2 |  |  |  |  |  |  |  |  |  |  |  |  | 18 µM | 
B3 |  |  |  |  |  |  |  |  |  |  |  |  | 59 µM | 

From paper PMC12335033 (BMC Oral Health, 2025)
